Measurements as given in ChEMBL document CHEMBL5356951, “Semisynthetic polymyxins with potent antibacterial activity and reduced kidney cell toxicity” (RSC Med Chem, 2023).
In brackets after ≈: the same amount, converted by molar mass. Positions of bridges follow the written chain, without caps; N, C: chain ends. Non-standard residues stand in square brackets, D forms with d. Residues, ends and D or L forms follow the SMILES beside them. *: point of attachment. X1 = CC[C@H](C)CCCCC(=O)*; Dab = NCC[C@H](N)C(=O)O

Tests used:
Acinetobacter baumannii [1] = experiment: Antibacterial activity against Acinetobacter baumannii 2018-006 assessed as bacterial growth inhibition by broth microdilution assay; type: functional
Procedure, shortened: (§1)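 Broth microdilution MIC. Strains grown overnight on blood agar at 37 °C, colonies suspended in TSB and grown to OD600 0.5. Compounds dissolved in DMSO (6.4 mg mL−1 stock), diluted serially in CAMHB (12.5 μg mL−1 Mg2+, 20 μg mL−1 Ca2+) on polypropylene plates. Final inoculum 10^6 CFU mL−1, 37 °C under gas-permeable membrane. MIC is the lowest concentration with no visible growth, consistent across at least triplicate experiments.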

Klebsiella pneumoniae [2] = experiment: Antibacterial activity against Klebsiella pneumoniae NCTC 13443 assessed as bacterial growth inhibition by broth microdilution assay; type: functional
Procedure, shortened: (§2)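 Broth microdilution. Bacteria from glycerol stocks were grown overnight on blood agar at 37 °C, then colonies were suspended in TSB and grown to OD600 0.5. Compounds were dissolved in DMSO at 6.4 mg mL−1 (stock) and serially diluted in CAMHB (Mg2+ 12.5, Ca2+ 20 μg mL−1) in polypropylene plates. Inoculum was 10^6 CFU mL−1 final, incubated at 37 °C. MIC = lowest concentration without visible growth; values consistent across at least triplicate experiments.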

Klebsiella pneumoniae [3] = experiment: Antibacterial activity against Klebsiella pneumoniae ATCC 13883 assessed as bacterial growth inhibition by broth microdilution assay; type: functional; procedure, shortened: as §2
Klebsiella pneumoniae [4] = experiment: Antibacterial activity against Klebsiella pneumoniae JS-123 assessed as bacterial growth inhibition by broth microdilution assay; type: functional; procedure, shortened: as §2
Escherichia coli [5] = experiment: Antibacterial activity against Escherichia coli ATCC 25922 assessed as bacterial growth inhibition by broth microdilution assay; type: functional; procedure, shortened: as §2
Acinetobacter baumannii [6] = experiment: Antibacterial activity against multidrug-resistant Acinetobacter baumannii assessed as bacterial growth inhibition by broth microdilution assay; type: functional; procedure, shortened: as §1
Pseudomonas aeruginosa [7] = experiment: Antibacterial activity against Pseudomonas aeruginosa NRZ 08418 assessed as bacterial growth inhibition by broth microdilution assay; type: functional; procedure, shortened: as §2
Pseudomonas aeruginosa [8] = experiment: Antibacterial activity against Pseudomonas aeruginosa NRZ 03961 assessed as bacterial growth inhibition by broth microdilution assay; type: functional; procedure, shortened: as §2
Pseudomonas aeruginosa [9] = experiment: Antibacterial activity against Pseudomonas aeruginosa ATCC 27853 assessed as bacterial growth inhibition by broth microdilution assay; type: functional; procedure, shortened: as §2
[10] = Cytotoxicity against human ciPTEC cells assessed as reduction in cell viability at 250 uM incubated for 24 hrs by PrestoBlue reagent based fluorescence assay; type: toxicity
Procedure, shortened: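 Differentiated ciPTEC-14.4 (conditionally immortalized) cells were washed with HBSS and then exposed to 250 μM compound in serum-free supplemented DMEM/F-12 for 24 h at 37 °C. After an HBSS wash, cells were incubated with 10% PrestoBlue in HBSS at 37 °C in the dark. Fluorescence was read at ex 530/em 590 nm, background-corrected, and expressed relative to medium-only cells; triplicates.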

Acinetobacter baumannii [11] = experiment: Antibacterial activity against Acinetobacter baumannii ATCC 17978 assessed as bacterial growth inhibition by broth microdilution assay; type: functional; procedure, shortened: as §1
Acinetobacter baumannii [12] = experiment: Antibacterial activity against Acinetobacter baumannii ATCC 19606 assessed as bacterial growth inhibition by broth microdilution assay; type: functional; procedure, shortened: as §1
Escherichia coli [13] = experiment: Antibacterial activity against multidrug-resistant Escherichia coli NCTC 13846 assessed as bacterial growth inhibition by broth microdilution assay; type: functional; procedure, shortened: as §1
Escherichia coli [14] = experiment: Antibacterial activity against Escherichia coli 1313 assessed as bacterial growth inhibition by broth microdilution assay; type: functional; procedure, shortened: as §2
Escherichia coli [15] = experiment: Synergistic antibacterial activity against polymyxin-resistant Escherichia coli assessed as fractional inhibitory concentration index incubated for 18 hrs in presence of rifampicin by checkerboard assay; type: functional
Procedure, shortened: (§3)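 8 × 8 checkerboard (64 combinations, each in triplicate) against E. coli EQAS mcr-2, grown to OD600 0.5 in TSB after overnight blood agar culture. Antibiotic and synergist serially diluted in CAMHB (12.5 μg mL−1 Mg2+, 20 μg mL−1 Ca2+), inoculum 10^6 CFU mL−1, 37 °C for 18 h. OD600 normalized to growth and no-growth controls. FICi calculated from minimal synergistic concentrations and single-agent MICs; ≤0.5 taken as synergy.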

[16] = Cytotoxicity against human ciPTEC cells assessed as reduction in cell viability incubated for 24 hrs by PrestoBlue reagent based fluorescence assay; type: toxicity; conditions: read-out: TC50
Procedure, shortened: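 ciPTEC-14.4 cells, differentiated, were treated for 24 h at 37 °C with compound at 100, 250, 500 or 1000 μM in serum-free DMEM/F-12 with insulin, transferrin, selenium, hydrocortisone, EGF and triiodothyronine. Viability was measured with 10% PrestoBlue in HBSS (fluorescence ex 530/em 590 nm), corrected for reagent background and normalized to untreated, medium-only control.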

Escherichia coli [17] = experiment: Synergistic antibacterial activity against polymyxin-resistant Escherichia coli assessed as fractional inhibitory concentration index incubated for 18 hrs in presence of novobiocin by checkerboard assay; type: functional; procedure, shortened: as §3
Escherichia coli [18] = experiment: Synergistic antibacterial activity against polymyxin-resistant Escherichia coli assessed as fractional inhibitory concentration index incubated for 18 hrs in presence of erythromycin by checkerboard assay; type: functional; procedure, shortened: as §3

| Compound | MIC (Acinetobacter baumannii [1]) | MIC (Klebsiella pneumoniae [2]) | MIC (Klebsiella pneumoniae [3]) | MIC (Klebsiella pneumoniae [4]) | MIC (Escherichia coli [5]) | MIC (Acinetobacter baumannii [6]) | MIC (Pseudomonas aeruginosa [7]) | MIC (Pseudomonas aeruginosa [8]) | MIC (Pseudomonas aeruginosa [9]) | Activity [10] | MIC (Acinetobacter baumannii [11]) | MIC (Acinetobacter baumannii [12]) | MIC (Escherichia coli [13]) | MIC (Escherichia coli [14]) | fractional inhibitory concentration index (FICI) (Escherichia coli [15]) | CC50 at 24 h [16] | fractional inhibitory concentration index (FICI) (Escherichia coli [17]) | fractional inhibitory concentration index (FICI) (Escherichia coli [18]) |
| --- | --- | --- | --- | --- | --- | --- | --- | --- | --- | --- | --- | --- | --- | --- | --- | --- | --- | --- |
| CC(C)C[C@@H]1NC(=O)[C@@H](Cc2ccccc2)NC(=O)[C@H](CCN)NC(=O)[C@@H](NC(=O)[C@H](CCN)NC(=O)[C@@H](NC(=O)[C@H](N)CSSCCC2CCCCC2)[C@@H](C)O)CCNC(=O)[C@H]([C@@H](C)O)NC(=O)[C@H](CCN)NC(=O)[C@H](CCN)NC1=O | 0.5 µg/mL (≈ 0.414 µM) | 2 µg/mL (≈ 1.65 µM) | 1 µg/mL (≈ 0.827 µM) | 2 µg/mL (≈ 1.65 µM) | 1 µg/mL (≈ 0.827 µM) | 1 µg/mL (≈ 0.827 µM) | 4 µg/mL (≈ 3.31 µM) | 4 µg/mL (≈ 3.31 µM) | 2 µg/mL (≈ 1.65 µM) | > 50% | 1 µg/mL (≈ 0.827 µM) | 0.5 µg/mL (≈ 0.414 µM) | 8 µg/mL (≈ 6.62 µM) | 2 µg/mL (≈ 1.65 µM) |  |  |  |  |
| CC(C)CCSSC[C@@H](N)C(=O)N[C@H](C(=O)N[C@@H](CCN)C(=O)N[C@H]1CCNC(=O)[C@H]([C@@H](C)O)NC(=O)[C@H](CCN)NC(=O)[C@H](CCN)NC(=O)[C@H](CC(C)C)NC(=O)[C@@H](Cc2ccccc2)NC(=O)[C@H](CCN)NC1=O)[C@@H](C)O | 0.5 µg/mL (≈ 0.428 µM) | 0.5 µg/mL (≈ 0.428 µM) | 0.5 µg/mL (≈ 0.428 µM) | 0.25 µg/mL (≈ 0.214 µM) | 1 µg/mL (≈ 0.856 µM) | 1 µg/mL (≈ 0.856 µM) | 1 µg/mL (≈ 0.856 µM) | 2 µg/mL (≈ 1.71 µM) | 1 µg/mL (≈ 0.856 µM) | > 50% | 1 µg/mL (≈ 0.856 µM) | 0.5 µg/mL (≈ 0.428 µM) | 8 µg/mL (≈ 6.85 µM) | ≤ 0.125 µg/mL |  |  |  |  |
| CC(C)CCSSC[C@@H](N)C(=O)N[C@H](C(=O)N[C@@H](CN)C(=O)N[C@H]1CCNC(=O)[C@H]([C@@H](C)O)NC(=O)[C@H](CCN)NC(=O)[C@H](CCN)NC(=O)[C@H](CC(C)C)NC(=O)[C@@H](Cc2ccccc2)NC(=O)[C@H](CCN)NC1=O)[C@@H](C)O | 0.25 µg/mL (≈ 0.217 µM) | 0.25 µg/mL (≈ 0.217 µM) | 0.25 µg/mL (≈ 0.217 µM) | 0.25 µg/mL (≈ 0.217 µM) | 1 µg/mL (≈ 0.866 µM) | 0.25 µg/mL (≈ 0.217 µM) | 1 µg/mL (≈ 0.866 µM) | 1 µg/mL (≈ 0.866 µM) | 1 µg/mL (≈ 0.866 µM) |  | 0.25 µg/mL (≈ 0.217 µM) | 0.25 µg/mL (≈ 0.217 µM) | 4 µg/mL (≈ 3.46 µM) | ≤ 0.125 µg/mL | 0.14 | 130 µM | 0.19 | 0.27 |
| CC(C)C[C@@H]1NC(=O)[C@@H](Cc2ccccc2)NC(=O)[C@H](CCN)NC(=O)[C@@H](NC(=O)[C@H](CCN)NC(=O)[C@@H](NC(=O)[C@H](N)CSSCc2cccc(Cl)c2)[C@@H](C)O)CCNC(=O)[C@H]([C@@H](C)O)NC(=O)[C@H](CCN)NC(=O)[C@H](CCN)NC1=O | 2 µg/mL (≈ 1.64 µM) | 0.25 µg/mL (≈ 0.204 µM) | 0.5 µg/mL (≈ 0.409 µM) | 0.25 µg/mL (≈ 0.204 µM) | 1 µg/mL (≈ 0.818 µM) | 4 µg/mL (≈ 3.27 µM) | 2 µg/mL (≈ 1.64 µM) | 1 µg/mL (≈ 0.818 µM) | 4 µg/mL (≈ 3.27 µM) | > 50% | 1 µg/mL (≈ 0.818 µM) | 1 µg/mL (≈ 0.818 µM) | 4 µg/mL (≈ 3.27 µM) | 0.125 µg/mL (≈ 0.102 µM) |  |  |  |  |
| CC[C@H](C)CCCCC(=O)N[C@@H](CCN)C(=O)N[C@H](C(=O)N[C@@H](CCN)C(=O)N[C@H]1CCNC(=O)[C@H]([C@@H](C)O)NC(=O)[C@H](CCN)NC(=O)[C@H](CCN)NC(=O)[C@H](CC(C)C)NC(=O)[C@@H](Cc2ccccc2)NC(=O)[C@H](CCN)NC1=O)[C@@H](C)O (X1-[Dab]T[Dab][Dab][Dab][dF]L[Dab][Dab]T; lactam 4-C) | 0.125 µg/mL (≈ 0.104 µM) | 0.5 µg/mL (≈ 0.415 µM) | 0.25 µg/mL (≈ 0.208 µM) | 0.25 µg/mL (≈ 0.208 µM) | 1 µg/mL (≈ 0.831 µM) | 0.5 µg/mL (≈ 0.415 µM) | 1 µg/mL (≈ 0.831 µM) | 1 µg/mL (≈ 0.831 µM) | 1 µg/mL (≈ 0.831 µM) | 85% | 0.25 µg/mL (≈ 0.208 µM) | 0.25 µg/mL (≈ 0.208 µM) | 4 µg/mL (≈ 3.32 µM) | 0.125 µg/mL (≈ 0.104 µM) |  | 1480 µM |  |  |
